High-throughput results (PubChem BioAssay)
ARFGAP1 inhibitor: rat ARFGAP1 inhibition | 360,000 compounds, 0.26% hits | inhibition, % at 16.5 µM | Arfgap1-stimulated ARF1 GTP hydrolysis, GDP FP detection | AID 651572;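 active means inhibition above a per-plate limit, mean inhibition of low control wells plus 3 SD, cut at about 25% in these data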;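 further: 0% = DMSO wells with enzyme and 100% = wells lacking Arfgap1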
Target sequence (Q62848 1-136 limits assumed): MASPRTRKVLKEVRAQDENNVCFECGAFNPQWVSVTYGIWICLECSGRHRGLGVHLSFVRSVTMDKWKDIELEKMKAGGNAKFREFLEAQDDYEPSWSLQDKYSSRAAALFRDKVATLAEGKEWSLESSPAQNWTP
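material = rat Arfgap1 catalytic domain, aa 1-136 | also added = human ARF1(Δ1-17)-GTP substrate | compound dosing = one concentration, 16.5 µM, DMSO 1.26% | times = GTP hydrolysis reaction 2 h at 25 °C | measured by = FP, GDP Alexa 633 tracer displaced from anti-GDP antibody, 620/688 nm | evaluation = percent inhibition of Arfgap1-stimulated GTP hydrolysis | replication = single well per compound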
ASAP1 GAP inh: blocks human ASAP1-stimulated Arf1 GTP hydrolysis. Q9ULH1. GDP FP detection. inhibition, % at 16.5 µM. 360,000 compounds, 0.19% hits. AID 624377; in the data active means inhibition above about 25%;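 further: 0% = vehicle with enzyme and substrate and 100% = no enzyme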
PAFAH1B2 inh: blocks human PAF acetylhydrolase 1b catalytic subunit 2; P68402; recombinant PAFAH1B2, FP-rhodamine activity probe, fluorescence polarization; inhibition, % at 3.39 µM; 340,000 compounds, 1.2% hits; AID 492953;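 active means inhibition above the mean of all tested compounds plus 3 SD, cut at about 24% in these data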;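 further: 0% = enzyme with DMSO and 100% = wells lacking PAFAH1B2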
PAFAH2 FP inh: PAFAH2 (human) inhibition. inhibition, % at 3.39 µM. 340,000 compounds, 0.99% hits. recombinant PAFAH2, FP-rhodamine activity probe, fluorescence polarization. AID 492956. Q99487;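 active means inhibition above the mean over all tested compounds plus 3 SD, cut at about 30% in these data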;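 further: inhibitors block probe labeling of enzyme so polarization drops; 0% = enzyme with DMSO and 100% = wells lacking PAFAH2 protein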
PAFAH1B3 FP inh: PAFAH1B3 (human) inhibition | Q15102 | inhibition, % at 3.39 µM | recombinant PAFAH1B3, FP-rhodamine probe, fluorescence polarization | 340,000 compounds, 0.28% hits;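 active means inhibition above the screen-wide average of all tested compounds plus 3 SD, cut at about 25% in these data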;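 further: 0% = enzyme with DMSO only and 100% = wells lacking PAFAH1B3 protein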
pPAFAH FP inh: pPAFAH (human) enzyme inhibition. Q13093. recombinant pPAFAH, FP-rhodamine probe fluorescence polarization. inhibition, % at 3.39 µM. 330,000 compounds, 1.5% hits;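 active means inhibition above the mean inhibition across the screen plus 3 SD, cut at about 25% in these data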;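 further: inhibitors block binding of the rhodamine activity-based probe so polarization drops; 0% = enzyme with DMSO and 100% = wells lacking pPAFAH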
Target sequence (Q13093 whole entry, looked up): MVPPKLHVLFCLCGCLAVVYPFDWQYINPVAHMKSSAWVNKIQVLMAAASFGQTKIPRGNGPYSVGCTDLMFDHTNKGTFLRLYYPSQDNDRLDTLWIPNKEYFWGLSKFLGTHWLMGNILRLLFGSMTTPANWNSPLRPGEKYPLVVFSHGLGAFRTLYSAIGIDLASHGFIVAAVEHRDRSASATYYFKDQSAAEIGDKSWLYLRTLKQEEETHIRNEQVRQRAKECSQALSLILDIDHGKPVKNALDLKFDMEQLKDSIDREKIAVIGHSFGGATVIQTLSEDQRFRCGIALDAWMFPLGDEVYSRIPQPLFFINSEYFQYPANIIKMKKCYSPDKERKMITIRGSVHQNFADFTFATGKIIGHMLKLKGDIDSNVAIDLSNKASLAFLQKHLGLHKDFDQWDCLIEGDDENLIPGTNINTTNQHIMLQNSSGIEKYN
PAFAH2 FP conf: PAFAH2 (human) inhibition, confirmed | shares compounds with PAFAH2 FP inh | recombinant PAFAH2, FP-rhodamine activity probe, fluorescence polarization | inhibition, % at 3.39 µM | 2,300 compounds, 65% hits;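 active means mean inhibition over three repeats above a set limit taken from the earlier primary screen, cut at about 30% in these data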;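 further: inhibitor blocks binding of rhodamine activity probe so polarization falls; 0% = enzyme with DMSO and 100% = wells lacking PAFAH2 protein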
Active calls of the source: *. An excerpt weighted towards active compounds, which were near 2.7% of everything screened.

How did O=C(O)c1ccc(CNC(=O)c2ccccc2NC(=O)c2ccc([N+](=O)[O-])cc2)cc1 do in these assays?
ARFGAP1 inhibitor: 4; ASAP1 GAP inh: 4; PAFAH1B2 inh: 4; PAFAH2 FP inh: 38*; PAFAH1B3 FP inh: 4; pPAFAH FP inh: 2; PAFAH2 FP conf: 30*

How did Cn1cccc1C(=O)NC(=O)COC(=O)c1ccc(O)cc1 do in these assays?
ARFGAP1 inhibitor: 7; ASAP1 GAP inh: 6; PAFAH1B2 inh: 0; PAFAH2 FP inh: 52*; PAFAH1B3 FP inh: 2; pPAFAH FP inh: -2; PAFAH2 FP conf: 45*

What do the screens show for `O=C(CNc1ccccc1)N/N=C/c1ccc2c(c1)OCO2`?
ARFGAP1 inhibitor: 5; ASAP1 GAP inh: -12; PAFAH1B2 inh: -3; PAFAH2 FP inh: -5; PAFAH1B3 FP inh: 10; pPAFAH FP inh: 1

How did CC(C)NC(=O)COC(=O)c1ccc(O)cc1 do in these assays?
ARFGAP1 inhibitor: -9; ASAP1 GAP inh: -3; PAFAH1B2 inh: 3; PAFAH2 FP inh: 48*; PAFAH1B3 FP inh: 5; pPAFAH FP inh: -4; PAFAH2 FP conf: 24

Results for Cc1ccc(/C=C/C(=O)OCC(=O)NC(C)C)o1 ?
ARFGAP1 inhibitor: -17; ASAP1 GAP inh: 1; PAFAH1B2 inh: 4; PAFAH2 FP inh: 35*; PAFAH1B3 FP inh: 4; pPAFAH FP inh: 4; PAFAH2 FP conf: 6

Results for C[C@H]1Cn2cnc(C(=O)N(C)Cc3ccccc3)c2C(=O)N1 ?
ARFGAP1 inhibitor: 4; ASAP1 GAP inh: 2

Results for O=C(COC(=O)c1ccc2c(c1[N+](=O)[O-])C(=O)c1ccccc1C2=O)NC1CC1 ?
ARFGAP1 inhibitor: 12; ASAP1 GAP inh: -4; PAFAH1B2 inh: 12; PAFAH2 FP inh: 36*; PAFAH1B3 FP inh: 18; pPAFAH FP inh: -4; PAFAH2 FP conf: 24

Results for Cc1ccc(C(=O)c2sc(Nc3ccccc3)c(C#N)c2N)cc1 ?
ARFGAP1 inhibitor: -15; ASAP1 GAP inh: -6; PAFAH1B2 inh: 6; PAFAH2 FP inh: 7; PAFAH1B3 FP inh: -3; pPAFAH FP inh: 24

Results for C=CCN=C1NC(CCc2ccccc2)C(C(=O)OC)=C(C)N1C (stereo not drawn) ?
ARFGAP1 inhibitor: -3; ASAP1 GAP inh: -4

Results for COCc1[nH]nc2c1C(c1ccc(C)cc1)NC2=O (stereo not drawn) ?
ARFGAP1 inhibitor: 5; ASAP1 GAP inh: 6

Results for CC(=O)N(Cc1ccccc1)c1nccs1 ?
ARFGAP1 inhibitor: 3; ASAP1 GAP inh: 0

How did COc1cccc(CNC(=O)[C@H]2CCCN2C(=O)[C@H]2CCCN2C(=O)c2cccc(OC)c2)c1 do in these assays?
ARFGAP1 inhibitor: -3; ASAP1 GAP inh: -9

What do the screens show for `O=C(COC(=O)CCCN1C(=O)c2cccc3cccc(c23)C1=O)Nc1cccc(Br)c1`?
ARFGAP1 inhibitor: 5; ASAP1 GAP inh: 12; PAFAH1B2 inh: 7; PAFAH2 FP inh: 56*; PAFAH1B3 FP inh: 4; pPAFAH FP inh: 13; PAFAH2 FP conf: 25

What do the screens show for `O=C(COC(=O)c1ccccc1F)Nc1ccc2c(c1)OCCO2`?
ARFGAP1 inhibitor: -4; ASAP1 GAP inh: 7; PAFAH1B2 inh: 4; PAFAH2 FP inh: 70*; PAFAH1B3 FP inh: 8; PAFAH2 FP conf: 52*

How did CCc1nnc(NC(=O)CSc2nnc(-c3ccccc3NC(=O)c3ccccc3)o2)s1 do in these assays?
ARFGAP1 inhibitor: 2; ASAP1 GAP inh: -17; PAFAH1B2 inh: 4; PAFAH2 FP inh: 34*; PAFAH1B3 FP inh: 3; pPAFAH FP inh: 0; PAFAH2 FP conf: -3

Results for O=C(CCS(=O)(=O)c1ccc2c(c1)NC(=O)CS2)NCCc1ccccc1 ?
ARFGAP1 inhibitor: -1; ASAP1 GAP inh: -3; PAFAH1B2 inh: 2; PAFAH2 FP inh: 3; PAFAH1B3 FP inh: 8; pPAFAH FP inh: 5

What do the screens show for `O=C(NC1CCCCC1)C(c1ccncc1)N(CC1CCCO1)C(=O)C(F)(F)F` (stereo not drawn)?
ARFGAP1 inhibitor: -1; ASAP1 GAP inh: -10; PAFAH1B2 inh: 2; PAFAH2 FP inh: 41*; PAFAH1B3 FP inh: 2; pPAFAH FP inh: -2; PAFAH2 FP conf: 19

What do the screens show for `Cc1ccc(S(=O)(=O)N2CCC(C)CC2)cc1[N+](=O)[O-]`?
ARFGAP1 inhibitor: -4; ASAP1 GAP inh: -4; PAFAH1B2 inh: 19; PAFAH2 FP inh: -10; PAFAH1B3 FP inh: -3

What do the screens show for `O=C(c1ccc(COc2ccc(Cl)cc2Cl)o1)N1CCCC1`?
ARFGAP1 inhibitor: 2; ASAP1 GAP inh: -4; PAFAH1B2 inh: 6; PAFAH2 FP inh: 30*; PAFAH1B3 FP inh: -9; PAFAH2 FP conf: 29

How did COc1cc(OC)c(OC)cc1CN1CCN(S(=O)(=O)c2ccc(NC(C)=O)cc2)CC1 do in these assays?
ARFGAP1 inhibitor: -10; ASAP1 GAP inh: 2; PAFAH1B2 inh: 3; PAFAH2 FP inh: -2; PAFAH1B3 FP inh: 5; pPAFAH FP inh: 3

How did CC(CC(=O)Nc1ccc2c(c1)c(=O)n(C)n2-c1cccs1)c1ccccc1 (stereo not drawn) do in these assays?
ARFGAP1 inhibitor: 4; ASAP1 GAP inh: -1

How did COc1ccc(-c2ccc(SCC(=O)Nc3cccc(C(C)=O)c3)nn2)cc1OC do in these assays?
ARFGAP1 inhibitor: 1; ASAP1 GAP inh: -2; PAFAH1B2 inh: -3; PAFAH2 FP inh: 2; PAFAH1B3 FP inh: 5; pPAFAH FP inh: 1

How did C=C(C)c1nc2cc(OC)c(OC)cc2c(=O)o1 do in these assays?
ARFGAP1 inhibitor: -9; ASAP1 GAP inh: -12; PAFAH1B2 inh: 5; PAFAH2 FP inh: 11; PAFAH1B3 FP inh: 18; pPAFAH FP inh: 0

Results for CCCCNC(=O)C1C(c2ccc(C(F)(F)F)cc2)=Nc2ccccc2N1C(=O)c1cccc2ccccc12 (stereo not drawn) ?
ARFGAP1 inhibitor: 0; ASAP1 GAP inh: -5

Results for CN(C)S(=O)(=O)c1cccc(C(=O)OCC(=O)Nc2ccc3c(c2)OCCO3)c1 ?
ARFGAP1 inhibitor: -2; ASAP1 GAP inh: 0; PAFAH1B2 inh: 2; PAFAH2 FP inh: 41*; PAFAH1B3 FP inh: -2; pPAFAH FP inh: 11; PAFAH2 FP conf: 40*

Results for CCCCN1CCCCC1(C)C(=O)NCc1ccc2c(c1)OCO2 (stereo not drawn) ?
ARFGAP1 inhibitor: -2; ASAP1 GAP inh: 5

How did NS(=O)(=O)c1cccc(NC(=O)COC(=O)CC2CC3CCC2C3)c1 (stereo not drawn) do in these assays?
ARFGAP1 inhibitor: -11; ASAP1 GAP inh: 5; PAFAH1B2 inh: 21; PAFAH2 FP inh: 35*; PAFAH1B3 FP inh: 5; pPAFAH FP inh: 2; PAFAH2 FP conf: 19

What do the screens show for `COC(=O)C1=C(C)N(Cc2cccc(C(F)(F)F)c2)C(=NCc2ccc(OC)cc2)NC1c1cccc(F)c1` (stereo not drawn)?
ARFGAP1 inhibitor: 7; ASAP1 GAP inh: 0
